S1P4 agonist – S1P4 receptor agonists, primary screen, cell-based; Sphingosine 1-phosphate receptor 4 (Homo sapiens), O95977; S1P4-expressing cell line, agonist reporter assay; activation, % at 4.98 µM; 220,000 compounds, 0.35% hits; in the data active = activation above about 11%;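 also: 0% = DMSO vehicle and 100% = reference agonist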
S1P3 antag – S1P3 receptor antagonists, primary screen, cell-based | Sphingosine 1-phosphate receptor 3 (Homo sapiens), Q99500 | CHO S1P3 NFAT-BLA reporter, FRET fluorescence, antagonist mode | inhibition, % at 4.98 µM | 170,000 compounds, 0.27% hits | AID 485, 2006;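 active = inhibition above the plate cutoff, the mean inhibition of test wells on that plate plus 3 SD, cut at about 28% in these data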;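 also: cells challenged with S1P at its EC80 of 0.8 µM; blue over green emission ratio from cleaved BLA substrate after 4 h stimulation; 0% = S1P-stimulated wells and 100% = unstimulated DMSO-only wells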
Target sequence (Q99500 whole entry, looked up): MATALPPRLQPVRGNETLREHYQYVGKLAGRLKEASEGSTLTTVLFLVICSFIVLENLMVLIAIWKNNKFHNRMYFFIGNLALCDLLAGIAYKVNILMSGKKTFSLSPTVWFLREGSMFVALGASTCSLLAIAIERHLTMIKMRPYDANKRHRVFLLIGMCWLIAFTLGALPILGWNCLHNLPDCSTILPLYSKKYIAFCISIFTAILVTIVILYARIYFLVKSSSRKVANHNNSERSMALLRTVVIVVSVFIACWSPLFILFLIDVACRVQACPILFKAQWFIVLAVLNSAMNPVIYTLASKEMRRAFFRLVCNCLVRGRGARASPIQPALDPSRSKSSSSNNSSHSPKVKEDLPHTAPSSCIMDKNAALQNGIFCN
S1P4 antag – S1P4 receptor antagonists, primary screen, cell-based. Sphingosine 1-phosphate receptor 4 (Homo sapiens), O95977. S1P4-expressing cells, antagonist mode, reporter read-out. inhibition, % at 4.98 µM. 220,000 compounds, 0.26% hits. AID 1510, 2009; in the data active = inhibition above about 29%;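 also: 0% = wells stimulated with agonist and 100% = vehicle wells without agonist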
Lmaj promast – Leishmania major promastigote growth inhibition, primary screen | Leishmania major promastigotes, resazurin fluorescence viability | inhibition, % at 10 µM | 200,000 compounds, 9% hits; in the data active = inhibition above about 50%;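 also: promastigotes grown with compound for 44 hours at 28 °C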
MDM2 E3 inh – MDM2-luciferase reporter signal enhancers, primary screen, MDM2 E3 ligase inhibitor project, cell-based, luminescence, 1536-well. E3 ubiquitin-protein ligase Mdm2 (Homo sapiens), Q00987. cell-based MDM2 ubiquitination luciferase reporter, 2 h; 0 = plate control, 100 = twice control, blank-subtracted. signal enhancement, % at 5 µM. 210,000 compounds, 0.11% hits;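 active = signal enhancement of 30% or more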;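 also: luminescence tracks abundance of the self-degrading MDM2-luciferase fusion protein; higher signal means inhibition of MDM2 E3 ligase activity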
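test system = mammalian cells stably expressing self-ubiquitinating, self-degrading MDM2 E3–luciferase fusion | quantity = 2000 cells/well | incubation = cell settling 4 h, compound treatment 2 h, both 37 °C | signal = luminescence with SteadyLite reagent, 15 min at room temperature | evaluation = % enhancement relative to plate controls after blank subtraction | benchmarks = plate controls and plate blanks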
* = called active by the depositor; x = no result shown. The entries come from a sample that favours hits as a whole.

SMILES | S1P4 agonist | S1P3 antag | S1P4 antag | Lmaj promast | MDM2 E3 inh
CCOC(=O)c1c(C)oc2ccc(O)c(CN(C)C)c12 | 1 | -12 | -14 | 1 | -16
OC(COc1cccc2ccccc12)CN1CCCC1 (stereo not given) | 0 | x | 8 | 100* | x
CCNC(=O)CN1C(=O)NC(Cc2ccccc2)(Cc2ccccc2)C1=O | 0 | 5 | -5 | -5 | -17
C#CCSc1ncc(S(=O)(=O)c2ccccc2)c(=O)[nH]1 | 1 | 7 | -9 | -6 | 3
CC1CCCN(CCCNC(=O)c2cc3c(Cl)nc4ccccc4c3s2)C1 (stereo not given) | -2 | 3 | -3 | 100* | -23
Fc1cccc(F)c1-n1c(CN2CCOCC2)csc1=S | 3 | -10 | -24 | -6 | -4
CCN(CC)S(=O)(=O)c1cccc(C(=O)N[C@H](C(=O)NCc2ccc(Cl)cc2)C(C)C)c1 | -2 | x | -15 | 10 | -5
COc1ccccc1N1CCN(C(CNS(=O)(=O)c2cc(F)ccc2F)c2cccnc2)CC1 (stereo not given) | 2 | 4 | 14 | 90* | -10
CCN1C2=NCCCN2c2ccccc21 | -1 | -4 | 16 | -2 | 1
OC1CCN(C(c2ccc3ncccc3c2)c2nnnn2C2CCCCC2)CC1 (stereo not given) | 0 | -15 | -9 | 5 | -19
COc1ccc(OC)c(-c2csc(NC(=O)CSc3ccccc3)n2)c1 | 0 | -9 | -2 | 77* | 2
CCCOC(=O)C1=C(C)NC2=C(C(=O)CC(C)(C)C2)C1c1ccc(N(C)C)cc1 (stereo not given) | 0 | -16 | 5 | 23 | -14
CCN(CC)CCC(C)OC(c1ccccc1)c1ccccc1 (stereo not given) | 0 | 3 | -22 | 100* | -4
Clc1ccc(CN2CCC(Cc3ccccc3)CC2)cc1 | 1 | 9 | -10 | 90* | -17
Cc1ccsc1CN1CCC(C(=O)NCc2ccccc2Cl)CC1 | 2 | -18 | -5 | 92* | -9
COc1ccc(CCNC(=O)c2ccc(CNS(=O)(=O)c3ccc(C(C)(C)C)cc3)cc2)cc1OC | 2 | -14 | -13 | 12 | -10
O=C(C[n+]1cc(-c2ccc(F)cc2)n2c1CCC2)N1c2ccccc2Sc2ccccc21 | 1 | -13 | -5 | 91* | -1
CCOC(=O)c1ccc(S(=O)(=O)Nc2ccc3cn[nH]c3c2)cc1 | 1 | x | -5 | 68* | -26
CN(C(=O)COc1ccc([N+](=O)[O-])cc1)C1CCS(=O)(=O)C1 (stereo not given) | 3 | -18 | -1 | -5 | 0
Cc1ccc(NC(=O)/C(=C/c2cccc([N+](=O)[O-])c2)NC(=O)C2CCCCC2)cc1 | 1 | x | -8 | 4 | -28
COC(=O)c1ccccc1NC1=C/C(=N\S(=O)(=O)c2cccs2)c2ccccc2C1=O | 0 | x | -4 | 100* | -4
CCCN(CCC)C(=O)/C=C/c1cccc([N+](=O)[O-])c1 | 0 | 1 | 6 | x | x
COc1ccc(/C=C/C(=O)c2oc3ccc(F)cc3c2C)cc1 | 1 | 0 | 14 | 3 | 13
O=C(C1CCCN(CCCc2ccccc2)C1)N1CCCCCC1 (stereo not given) | 1 | -4 | -4 | 71* | -5
O=Cc1ccccc1OCCOc1ccc([N+](=O)[O-])cc1 | 1 | 0 | -8 | 52* | -11
SMILES | S1P4 agonist | S1P3 antag | S1P4 antag | Lmaj promast | MDM2 E3 inh
Cc1ccc(C(C)C)c(OCC(=O)Nn2c(C)nc3ccccc3c2=O)c1 | 0 | x | -12 | 0 | -12
Cc1cc(C)cc(N(CC(=O)NCc2ccc3c(c2)OCO3)C(=O)CCC(=O)Nc2ccccn2)c1 | 2 | -24 | 1 | 9 | 2
N#Cc1ccc(S(=O)(=O)NC2CCN(Cc3ccccc3)CC2)cc1 | -1 | -5 | 5 | x | -9
O=C(CCCN1C(=O)c2cccc3cccc(c23)C1=O)N1CCN(c2ccc(F)cc2)CC1 | 3 | -11 | -4 | 58* | -16
O=C(c1cc2c(s1)CCCC2)N1CCN(S(=O)(=O)c2ccccc2C(F)(F)F)CC1 | -3 | 2 | 10 | 77* | -10
COc1cc(CCC(=O)Nc2ccc(S(=O)(=O)NC3=NCCCCC3)cc2)cc(OC)c1OC | 1 | -10 | -7 | 4 | 3
N#C/C(=C/c1ccc(N2CCCCC2)cc1)c1cccc(F)c1 | 1 | 13 | 5 | 99* | -5
Cc1cc(C)nc(/N=C2\NC(=O)CC(C(=O)O)N2c2cccc(Cl)c2)n1 (stereo not given) | 0 | -14 | -12 | -1 | -12
CC1=NN(c2nc(-c3ccc(C)cc3)cs2)C(=O)C1N=Nc1cccc(C)c1 (stereo not given) | -1 | 1 | 1 | 86* | -12
CS(=O)(=O)N1CC(C(=O)NC2CCCC2)Oc2ccc(Cl)cc21 (stereo not given) | 0 | x | -19 | -5 | -5
O=C(CN1CCN(c2ccc(O)cc2)CC1)NC(c1ccccc1)c1ccccc1 | 3 | -11 | -23 | 84* | -3
CC1(C)C2CC=C(/C=N/NC(=O)c3ccccc3O)C1C2 (stereo not given) | 0 | -21 | -19 | 7 | -16
Cc1cc(Br)c(Cl)cc1NC(=O)CN1C(=O)C2C3CC(c4ccccc4)C(C3)C2C1=O (stereo not given) | 0 | 3 | 20 | 84* | 0
CCOc1ccccc1N1CCN(C(=O)c2cc3c(s2)CCC3)CC1 | 1 | x | -8 | 68* | -8
Cc1cc(C(=O)CCl)c(C)n1CCc1ccccc1 | 2 | -19 | 15 | 100* | -5
COc1ccc(-c2c(C(C)=O)c(C)nc3sc4c(=O)[nH]nnc4c23)cc1 | 0 | 0 | -26 | 59* | -7
COc1ccc(OC)c(/C=C2\SC(=S)N(Cc3cccnc3)C2=O)c1 | 0 | -11 | -11 | 82* | -5
CSc1ccc(OC2CCN(Cc3ccccc3)CC2)cc1 | 0 | -2 | -14 | 94* | -32
Cc1cc(N/N=C/c2ccc(F)cc2)nc(NCc2ccccc2)n1 | 2 | -4 | 10 | x | -101
CC(C)(CO)Nc1nc(N2CCCC2)nc(N2CCCC2)n1 | -2 | x | -19 | 100* | -2
CCn1c(CC(=O)Nc2ccc(C)cc2)n[nH]c1=S | 0 | 0 | -8 | -6 | 5
COc1cccc(OCC(=O)NNC(=O)Cc2cccs2)c1 | 3 | -11 | -26 | 45 | -3
C=CCSc1nnc2nc3[nH]c4c(C)cccc4c3nn12 | 2 | x | -9 | 72* | -5
CC(C)c1ccccc1NC(=S)N1CCN(Cc2ccc3c(c2)OCO3)CC1 | 0 | 9 | 14 | 77* | 0
